Assay outcomes (PubChem BioAssay)
In the library only some 3.7% were active in any assay of this set; here they are far more common.
NPY-Y2 antag: antagonists of human neuropeptide Y receptor Y2; P49146; hit rate 0.99% among 140,000; NPY-Y2 expressing cells, antagonist mode; inhibition, % at 2.7 µM; in the data active = inhibition above about 17%;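 note: 0% = vehicle with agonist challenge and 100% = reference antagonist with challenge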
Target sequence (P49146 whole entry, looked up): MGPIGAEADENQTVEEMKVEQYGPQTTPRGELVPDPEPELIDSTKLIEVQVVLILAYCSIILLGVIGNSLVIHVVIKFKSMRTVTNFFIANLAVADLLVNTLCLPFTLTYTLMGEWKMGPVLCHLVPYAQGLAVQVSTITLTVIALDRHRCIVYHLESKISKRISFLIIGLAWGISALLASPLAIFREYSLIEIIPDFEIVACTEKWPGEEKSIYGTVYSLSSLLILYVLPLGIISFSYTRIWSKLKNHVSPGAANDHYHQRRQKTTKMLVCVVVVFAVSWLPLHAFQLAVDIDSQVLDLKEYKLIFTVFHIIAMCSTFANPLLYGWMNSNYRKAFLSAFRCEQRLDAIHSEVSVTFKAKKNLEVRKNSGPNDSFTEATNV
Furin inhibitor: blocks human furin protease activity | purified furin, fluorogenic substrate cleavage | hit rate 0.061% among 220,000 | inhibition, % at 20 µM or 30 µM | P09958 | AID 463115; in the data active = inhibition above about 25%
NPY-Y2 PAM-ag: human NPY-Y2 potentiation or agonism, primary screen; AID 1359; P49146; hit rate 0.45% among 220,000; activation, % at 3.6 µM; cells expressing NPY-Y2, potentiator/agonist read-out; in the data active = activation above about 27%;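 note: cells stimulated with NPY near EC25 plus isoproterenol at EC100; 0% = vehicle plus submaximal agonist and 100% = vehicle plus saturating agonist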
Cl transport mod: modulates chloride dependent transport by human KCC2 | Q9H2X9 | KCC2 cells, thallium flux FluoZin-2 fluorescence | B-score of Tl+ flux slope (higher = more flux/activation; lower = inhibition) at 10 µM | hit rate 2.2% among 190,000;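 active = thallium flux slope and its plate-corrected score both differing from the plate sample mean at a set confidence after two filtering rounds, in either direction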;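 note: slope of fluorescence scaled to starting intensity during 10 to 20 s after thallium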
NPY Y1 blocker: NPY-Y1 (human) receptor antagonism; P25929; HEK293-CNG Y1 cells, membrane potential fluorescence; NPY at EC95, then isoproterenol; inhibition, % at 3.6 µM; hit rate 1% among 200,000;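 active = inhibition above the campaign mean inhibition of all tested compounds plus 3 SD, cut at about 20% in these data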;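 note: 0% = DMSO wells given NPY plus isoproterenol and 100% = isoproterenol alone without NPY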
Target sequence (P25929 whole entry, looked up): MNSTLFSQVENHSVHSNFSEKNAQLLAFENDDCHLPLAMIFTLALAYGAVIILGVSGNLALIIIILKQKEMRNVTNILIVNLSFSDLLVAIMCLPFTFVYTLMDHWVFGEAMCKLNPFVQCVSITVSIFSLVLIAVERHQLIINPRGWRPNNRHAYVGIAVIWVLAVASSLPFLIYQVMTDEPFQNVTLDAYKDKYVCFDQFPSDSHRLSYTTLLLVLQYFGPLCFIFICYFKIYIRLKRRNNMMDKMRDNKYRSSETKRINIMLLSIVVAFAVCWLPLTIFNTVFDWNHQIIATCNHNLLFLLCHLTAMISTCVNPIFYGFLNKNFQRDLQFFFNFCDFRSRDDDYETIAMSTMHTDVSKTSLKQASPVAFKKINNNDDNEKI
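Material: Y1- and CNG-channel-expressing HEK293 cells / Probe or stimulus: NPY 25 nM then isoproterenol 1 µM plus Ro 20-1724 25 µM / Doses: 3.6 µM single dose, DMSO 0.4% / Schedule: compound incubation 1 h at room temperature, readout 45 min post-stimulation / Signal: membrane potential fluorescence / Benchmarks: isoproterenol-only wells as full block versus NPY-plus-isoproterenol wells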
NPY-Y1 PAM-ag: potentiates or activates human NPY-Y1 receptor; AID 1304; NPY-Y1 expressing cells, potentiator/agonist activation; hit rate 0.37% among 220,000; activation, % at 3.6 µM; P25929; in the data active = activation above about 33%, passing the limit was not always enough;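 note: cells stimulated with NPY at EC10 then isoproterenol at EC100; 0% = low agonist plus stimulus and 100% = saturating agonist plus stimulus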
* marks the source's active call; other numbers are inactive results.

How did O=C(c1cc([N+](=O)[O-])ccc1N1CCCCC1)N1CCc2ccccc21 do in these assays?
NPY-Y2 antag: 13.6; Furin inhibitor: -8.3; NPY-Y2 PAM-ag: 4.9; Cl transport mod: -1.46; NPY Y1 blocker: 9.0; NPY-Y1 PAM-ag: -13.8

How did CCn1c(SCC(=O)N2CCN(c3ccc(F)cc3)CC2)nc2ccccc2c1=O do in these assays?
NPY-Y2 antag: 0.5; Furin inhibitor: -8.4; NPY-Y2 PAM-ag: 2.6; Cl transport mod: -0.686; NPY Y1 blocker: -7.2; NPY-Y1 PAM-ag: 0.0

How did Cn1ccnc1SCC(=O)c1cc2ccccc2o1 do in these assays?
NPY-Y2 antag: 3.0; Furin inhibitor: -7.8; NPY-Y2 PAM-ag: 4.0; Cl transport mod: 1.43; NPY Y1 blocker: -0.1; NPY-Y1 PAM-ag: -12.2

Results for Cn1cccc1/C=N/n1c(-c2ccco2)n[nH]c1=S ?
Furin inhibitor: -11.3; NPY-Y2 PAM-ag: -7.7; Cl transport mod: 0.0915; NPY Y1 blocker: 4.8; NPY-Y1 PAM-ag: 7.4

How did Cn1c(=O)c2c(O)c(Cc3ccccc3)c(=O)[nH]c2n(C)c1=O do in these assays?
NPY-Y2 antag: 4.3; Furin inhibitor: -10.7; NPY-Y2 PAM-ag: -1.2; Cl transport mod: 1; NPY Y1 blocker: 1.1; NPY-Y1 PAM-ag: -3.4

Results for O=C(NC(=S)Nc1ccc(N2CCCCC2)c(Cl)c1)c1cccs1 ?
NPY-Y2 antag: 2.7; Furin inhibitor: -14.1; NPY-Y2 PAM-ag: 0.3; Cl transport mod: 32.1*; NPY Y1 blocker: 10.9; NPY-Y1 PAM-ag: 42.1

What do the screens show for `COc1cccc(OCC(O)CN2CCC(CN3C(=O)c4cccc5cccc(c45)C3=O)CC2)c1` (configuration not stated)?
Furin inhibitor: -34.3; NPY-Y2 PAM-ag: 43.2*; Cl transport mod: 0.189; NPY Y1 blocker: 2.6; NPY-Y1 PAM-ag: 51.7*

How did COC(=O)CSc1nnc(-c2ccc(S(=O)(=O)N3CCCCC3)cc2)o1 do in these assays?
NPY-Y2 antag: -0.3; Furin inhibitor: -29.0; NPY-Y2 PAM-ag: 42.3*; Cl transport mod: 0; NPY Y1 blocker: -19.8; NPY-Y1 PAM-ag: 63.4*

How did CCOc1ccccc1C(=O)N1CCN(c2cccc(Cl)c2)CC1 do in these assays?
NPY-Y2 antag: 17.4*; Furin inhibitor: -14.9; NPY-Y2 PAM-ag: -13.6; Cl transport mod: -0.0172; NPY Y1 blocker: 29.9*; NPY-Y1 PAM-ag: -17.3

What do the screens show for `CC1=C/C(=N\NC(=S)Nc2cccnc2)CC(C)(C)C1`?
Furin inhibitor: -2.1; NPY-Y2 PAM-ag: 6.3; Cl transport mod: 15.6*; NPY Y1 blocker: -2.3; NPY-Y1 PAM-ag: 2.0

What do the screens show for `O=C(O)CCC(=O)Nc1nc(-c2ccccc2)cs1`?
NPY-Y2 antag: 22.3*; Furin inhibitor: -17.8; NPY-Y2 PAM-ag: -14.2; Cl transport mod: 0.437; NPY Y1 blocker: 12.1; NPY-Y1 PAM-ag: -40.9

What do the screens show for `COC(=O)c1ccc(CSc2nc3ccccc3c(=O)n2-c2ccc(OC)c(OC)c2)o1`?
NPY-Y2 antag: 3.9; Furin inhibitor: -4.4; NPY-Y2 PAM-ag: 4.4; Cl transport mod: -0.547; NPY Y1 blocker: 10.0; NPY-Y1 PAM-ag: -11.4

What do the screens show for `Cc1cc(C(=O)NCC(=O)OCC(=O)N(C(C)C)C(C)C)ccc1[N+](=O)[O-]`?
NPY-Y2 antag: 2.0; Furin inhibitor: -12.4; NPY-Y2 PAM-ag: -1.4; Cl transport mod: -0.0421; NPY Y1 blocker: 2.7; NPY-Y1 PAM-ag: 14.8

Results for O=C(OCC(=O)c1c[nH]c2ccccc12)c1ccc(Br)o1 ?
NPY-Y2 antag: 0.6; Furin inhibitor: -8.7; NPY-Y2 PAM-ag: 70.5*; Cl transport mod: -0.106; NPY Y1 blocker: -3.1; NPY-Y1 PAM-ag: 62.8*

Results for Cc1ccccc1OC(=O)n1c(=S)oc2cc(Cl)ccc21 ?
NPY-Y2 antag: 8.3; Furin inhibitor: -3.6; NPY-Y2 PAM-ag: -4.4; Cl transport mod: 2.6*; NPY Y1 blocker: 1.3; NPY-Y1 PAM-ag: -4.7

What do the screens show for `O=C(C1CCN(CCCc2ccccc2)CC1)N(CCc1ccccc1)Cc1ccccc1`?
NPY-Y2 antag: 35.8*; Furin inhibitor: -14.5; NPY-Y2 PAM-ag: 21.6; Cl transport mod: -1.11; NPY Y1 blocker: 26.8*; NPY-Y1 PAM-ag: -51.8

What do the screens show for `CCOC(=O)C1=C(C)NC(=O)NC1c1ccsc1` (configuration not stated)?
NPY-Y2 antag: 0.4; Furin inhibitor: -23.7; NPY-Y2 PAM-ag: 39.6*; NPY Y1 blocker: -7.5; NPY-Y1 PAM-ag: 111.0*

Results for CCCOc1ccccc1/C=C(\C#N)C(=O)Nc1cccnc1 ?
Furin inhibitor: -11.6; NPY-Y2 PAM-ag: -3.1; Cl transport mod: -2; NPY-Y1 PAM-ag: 7.0

Results for CCOC(=O)c1c(C)[nH]c(=S)c(C#N)c1-c1ccc(Cl)cc1 ?
NPY-Y2 antag: 1.1; Furin inhibitor: -3.7; NPY-Y2 PAM-ag: 1.9; Cl transport mod: 10.7*; NPY Y1 blocker: 7.9; NPY-Y1 PAM-ag: -19.5

What do the screens show for `Nc1c(C(=O)NCC2CCCO2)sc2nc3c(c(-c4ccco4)c12)CC/C3=C\c1ccco1` (configuration not stated)?
NPY-Y2 antag: -2.2; Furin inhibitor: -5.8; NPY-Y2 PAM-ag: -3.9; Cl transport mod: 0.0519; NPY Y1 blocker: 1.1; NPY-Y1 PAM-ag: -20.2

Results for CC1CCC2(CC1)OCC1(CCC3(COC4(CCC(C)CC4)OC3)C1=O)CO2 (configuration not stated) ?
Furin inhibitor: -8.7; NPY-Y2 PAM-ag: -4.5; Cl transport mod: -0.334; NPY Y1 blocker: -1.3; NPY-Y1 PAM-ag: 0.0

How did O=C(Oc1ccccc1)n1c(=S)oc2ccccc21 do in these assays?
NPY-Y2 antag: 2.7; Furin inhibitor: -8.4; NPY-Y2 PAM-ag: 13.6; Cl transport mod: 0.939; NPY Y1 blocker: -3.4; NPY-Y1 PAM-ag: -16.4

What do the screens show for `CCOc1ccc(C(=O)NCC(=O)N2CCc3ccccc3C2)cc1OCC`?
Furin inhibitor: -10.8; NPY-Y2 PAM-ag: -9.6; Cl transport mod: -2; NPY Y1 blocker: -0.6; NPY-Y1 PAM-ag: -12.3

Results for O=C(CCCn1c(=S)[nH]c2cc3c(cc2c1=O)OCO3)N1CCN(c2ccccc2F)CC1 ?
NPY-Y2 antag: 0.6; Furin inhibitor: -17.2; NPY-Y2 PAM-ag: 8.3; Cl transport mod: -0.669; NPY Y1 blocker: 5.5; NPY-Y1 PAM-ag: 0.9

Results for O=[N+]([O-])c1ccccc1OCC(O)CNC1CCCC1 (configuration not stated) ?
Furin inhibitor: -28.0; NPY-Y2 PAM-ag: 103.9*; Cl transport mod: -1.48; NPY-Y1 PAM-ag: 112.3*

How did O=C(COc1ccc(Cl)cc1Cl)NC(=O)N1CCOCC1 do in these assays?
NPY-Y2 antag: -0.2; Furin inhibitor: 35.6*; NPY-Y2 PAM-ag: 2.4; Cl transport mod: -0.00859; NPY Y1 blocker: 2.1; NPY-Y1 PAM-ag: 18.1

What do the screens show for `CCO[C@@H]1OC(C(=O)NCc2ccccc2)=C[C@H](c2csc3ccccc23)[C@H]1CCCO`?
Furin inhibitor: -7.9; NPY-Y2 PAM-ag: 22.1; Cl transport mod: -2.88*; NPY Y1 blocker: -7.6; NPY-Y1 PAM-ag: 13.9

Results for CC(=O)NC(=S)c1c(N)n(Cc2ccccc2)c(=O)n(C)c1=O ?
NPY-Y2 antag: 5.0; Furin inhibitor: -4.4; NPY-Y2 PAM-ag: -13.6; Cl transport mod: 3.9*; NPY Y1 blocker: -4.2; NPY-Y1 PAM-ag: 8.8
